For test [1], the target named is T1, Alpha-2A adrenergic receptor (Homo sapiens) (UniProt P08913).
T1 sequence (whole entry): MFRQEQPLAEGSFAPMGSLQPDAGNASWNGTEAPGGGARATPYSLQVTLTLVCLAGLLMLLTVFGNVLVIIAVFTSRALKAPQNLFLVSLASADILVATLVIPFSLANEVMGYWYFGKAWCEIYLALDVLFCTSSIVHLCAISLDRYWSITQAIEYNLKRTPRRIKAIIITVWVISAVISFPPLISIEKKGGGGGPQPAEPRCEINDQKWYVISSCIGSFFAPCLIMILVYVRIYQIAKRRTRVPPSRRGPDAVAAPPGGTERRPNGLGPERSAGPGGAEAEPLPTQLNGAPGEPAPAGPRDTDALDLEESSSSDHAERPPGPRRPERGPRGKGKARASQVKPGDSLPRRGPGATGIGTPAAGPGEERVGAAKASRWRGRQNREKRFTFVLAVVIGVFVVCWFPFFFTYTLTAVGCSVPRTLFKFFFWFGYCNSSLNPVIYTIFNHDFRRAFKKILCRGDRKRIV
The test can be described thus: Intrinsic activity relative to Norepinephrine at Alpha-2A adrenergic receptor from CHO-C10 cells. Format: cell-based. Put shortly: (§1)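 Functional agonist response measured by Cytosensor microphysiometry in CHO cells expressing α2A (CHO-C10) or rat α2B (CHO-RNG) adrenoceptor.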

Test [2] concerns the target T2, Alpha-2C adrenergic receptor (Homo sapiens) (UniProt P18825).
T2 sequence (whole entry): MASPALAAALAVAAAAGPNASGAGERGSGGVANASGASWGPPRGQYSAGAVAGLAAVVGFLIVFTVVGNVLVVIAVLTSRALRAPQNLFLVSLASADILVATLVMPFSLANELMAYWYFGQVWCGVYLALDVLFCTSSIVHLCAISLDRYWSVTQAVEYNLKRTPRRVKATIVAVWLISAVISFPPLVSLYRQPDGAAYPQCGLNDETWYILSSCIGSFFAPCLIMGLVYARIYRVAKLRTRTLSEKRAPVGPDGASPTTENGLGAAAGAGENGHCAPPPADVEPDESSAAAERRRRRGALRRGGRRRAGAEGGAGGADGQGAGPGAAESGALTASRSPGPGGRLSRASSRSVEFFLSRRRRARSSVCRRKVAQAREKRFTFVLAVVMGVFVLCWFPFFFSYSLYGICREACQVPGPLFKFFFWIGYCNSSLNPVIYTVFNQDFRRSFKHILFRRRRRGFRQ
Conditions: CHO-C4.

The target in test [3] is T3, Alpha-2B adrenergic receptor (Rattus norvegicus) (UniProt P19328).
T3 sequence (whole entry): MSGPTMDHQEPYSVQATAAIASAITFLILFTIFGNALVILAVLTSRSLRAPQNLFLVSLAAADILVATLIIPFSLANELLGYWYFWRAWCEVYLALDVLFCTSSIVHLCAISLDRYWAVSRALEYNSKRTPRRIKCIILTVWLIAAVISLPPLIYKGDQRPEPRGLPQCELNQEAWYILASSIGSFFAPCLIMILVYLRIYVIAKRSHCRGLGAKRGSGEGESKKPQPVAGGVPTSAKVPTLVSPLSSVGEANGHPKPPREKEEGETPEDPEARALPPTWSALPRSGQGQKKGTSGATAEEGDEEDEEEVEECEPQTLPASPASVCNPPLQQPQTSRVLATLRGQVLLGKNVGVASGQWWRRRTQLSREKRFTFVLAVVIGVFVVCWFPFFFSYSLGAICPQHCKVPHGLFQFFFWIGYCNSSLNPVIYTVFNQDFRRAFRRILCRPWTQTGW
Kind of test: Intrinsic activity relative to Norepinephrine at Alpha-2B adrenergic receptor from CHO-RNG cells. It counts as cell-based. Put shortly: as §1

Test [4] has as its target T4, Adrenergic receptor alpha-1 (Homo sapiens, UniProt P35348+P25100+P35368).
T4 sequence (P35348 whole entry): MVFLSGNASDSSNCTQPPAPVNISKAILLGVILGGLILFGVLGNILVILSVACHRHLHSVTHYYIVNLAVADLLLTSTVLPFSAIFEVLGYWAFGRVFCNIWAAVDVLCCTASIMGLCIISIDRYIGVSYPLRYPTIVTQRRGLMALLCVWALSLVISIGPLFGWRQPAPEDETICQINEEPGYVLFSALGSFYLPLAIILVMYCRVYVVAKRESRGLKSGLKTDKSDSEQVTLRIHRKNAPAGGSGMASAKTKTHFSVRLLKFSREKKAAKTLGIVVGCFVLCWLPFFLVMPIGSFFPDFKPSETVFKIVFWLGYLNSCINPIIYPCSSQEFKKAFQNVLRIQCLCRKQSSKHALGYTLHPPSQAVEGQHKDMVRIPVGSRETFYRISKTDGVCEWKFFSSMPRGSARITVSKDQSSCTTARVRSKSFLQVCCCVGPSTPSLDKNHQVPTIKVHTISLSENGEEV
T4 sequence (P25100 whole entry): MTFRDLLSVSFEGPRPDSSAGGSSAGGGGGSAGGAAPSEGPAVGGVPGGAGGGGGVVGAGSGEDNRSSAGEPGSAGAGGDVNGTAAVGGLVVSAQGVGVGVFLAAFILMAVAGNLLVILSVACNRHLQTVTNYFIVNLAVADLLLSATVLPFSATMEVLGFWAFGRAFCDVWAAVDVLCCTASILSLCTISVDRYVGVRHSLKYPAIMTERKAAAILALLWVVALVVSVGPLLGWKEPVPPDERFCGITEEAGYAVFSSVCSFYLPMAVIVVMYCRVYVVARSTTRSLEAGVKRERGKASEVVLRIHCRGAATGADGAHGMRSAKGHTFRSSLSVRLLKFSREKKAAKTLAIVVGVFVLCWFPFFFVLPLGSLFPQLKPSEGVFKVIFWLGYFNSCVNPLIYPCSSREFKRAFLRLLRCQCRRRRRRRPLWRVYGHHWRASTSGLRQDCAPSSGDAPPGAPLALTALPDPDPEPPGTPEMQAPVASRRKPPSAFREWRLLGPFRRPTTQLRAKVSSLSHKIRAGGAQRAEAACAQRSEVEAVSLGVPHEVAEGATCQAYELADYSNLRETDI
T4 sequence (P35368 whole entry): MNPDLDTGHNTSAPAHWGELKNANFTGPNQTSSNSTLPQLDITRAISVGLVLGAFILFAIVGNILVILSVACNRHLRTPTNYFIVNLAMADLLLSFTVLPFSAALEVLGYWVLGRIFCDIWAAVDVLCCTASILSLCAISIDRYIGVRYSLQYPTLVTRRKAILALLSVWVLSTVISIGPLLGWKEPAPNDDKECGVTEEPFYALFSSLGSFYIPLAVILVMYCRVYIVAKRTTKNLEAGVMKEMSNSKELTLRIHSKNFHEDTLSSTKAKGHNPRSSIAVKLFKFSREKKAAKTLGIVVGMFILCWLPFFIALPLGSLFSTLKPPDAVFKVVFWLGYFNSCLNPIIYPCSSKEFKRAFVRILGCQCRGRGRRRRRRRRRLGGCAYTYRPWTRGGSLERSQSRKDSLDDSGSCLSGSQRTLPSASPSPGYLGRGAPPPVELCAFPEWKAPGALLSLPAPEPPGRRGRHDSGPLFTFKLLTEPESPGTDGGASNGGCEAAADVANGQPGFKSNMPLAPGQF
The test can be described thus: Displacement of prazosin from Alpha-1 adrenergic receptors of human cerebral cortex homogenate. Format: tissue-based. Put shortly:
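Membranes from human cerebral cortex, giving a mixed α1 subtype population; affinity from competition against radiolabeled prazosin; nonlinear least-squares curve fitting; at least three separate determinations.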

The target in test [5] is T5, Alpha-2B adrenergic receptor (Rattus norvegicus, UniProt P19328).
T5 sequence (P19328 whole entry): T3 sequence (whole entry)
The test can be described thus: Displacement of rauwolscine from rat Alpha-2B adrenergic receptor expressed in CHO cells. Format: cell-based. Put shortly:
(§2)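 Membranes of CHO cells expressing human α2A (CHO-C10), human α2C (CHO-C4) or rat α2B (CHO-RNG) receptor; competition against radiolabeled rauwolscine; affinity constants by nonlinear least-squares curve fitting; at least three separate determinations.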

The target of test [6] is T6, Alpha-2A adrenergic receptor (Homo sapiens, UniProt P08913).
T6 sequence (P08913 whole entry): T1 sequence (whole entry)
The test can be described thus: Displacement of rauwolscine from human Alpha-2A adrenergic receptor expressed in CHO cells. It counts as cell-based. Put shortly:
as §2

The target of test [7] is T7, Alpha-2C adrenergic receptor (Homo sapiens, UniProt P18825).
T7 sequence (P18825 whole entry): T2 sequence (whole entry)
Kind of test: Displacement of rauwolscine from human Alpha-2C adrenergic receptor expressed in CHO cells. Format: cell-based. Put shortly:
as §2

Test [8] addresses T6, Alpha-2A adrenergic receptor. Kind of test: Effective concentration at Alpha-2A adrenergic receptor from CHO-C10 cells. Format: functional, cell-based. Put shortly:
as §1

In test [9] the target is T5, Alpha-2B adrenergic receptor. Kind of test: Effective Concentration at Alpha-2B adrenergic receptor from CHO-RNG cells. It counts as functional, cell-based. Put shortly: as §1
Test [10] has as its target T7, Alpha-2C adrenergic receptor. Kind of test: Effective concentration at Alpha-2C adrenergic receptor from CHO-C4 cells. It counts as functional, cell-based. Put shortly: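 Functional agonist assay in CHO cells expressing the human α2C-adrenoceptor (CHO-C4). Responses were read on a Cytosensor microphysiometer.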

Some results are limits rather than exact numbers.

As for `Brc1c(NC2=NCCN2)ccc2nccnc12` [BRIMONIDINE], the IA is 0.91 in test [1], 0.82 in test [2] and 0.89 in [3]. Moreover, in test [4], the inhibition constant (Ki) is reported as 1800 nM.

For the compound `c1c[nH]c(Nc2ccc3[nH]cnc3c2)n1`, the inhibition constant (Ki) in test [5] stood at 640 nM; in [4] it was 24000 nM; in test [6] it was 76 nM; in test [7], 400 nM.

Consider `Brc1ccccc1Nc1ncc[nH]1`, for which the inhibition constant (Ki) in test [5] was 1500 nM; in test [4], 11000 nM; in test [6] it was 210 nM.

`COc1ccc(Nc2ncc[nH]2)c(C)c1` showed a Ki in [4] of 8400 nM. In other words, the single-digit micromolar range.

For the compound `COc1cc(C)c(Nc2ncc[nH]2)cc1C(C)(C)C`, the Ki was 380 nM in test [5], 16000 nM in test [4], 39 nM in test [6] and 290 nM in test [7].

Take `c1c[nH]c(Nc2ccc3nccnc3c2)n1`: the Ki was 9300 nM in test [5], more than 100000 nM in test [4], 3100 nM in test [6] and 8800 nM in test [7].

On to `COc1ccc(Nc2ncc[nH]2)c(C)c1OC`, for which the Ki in [5] worked out at 2500 nM; in test [4], 6600 nM; in test [6] it was 130 nM; in test [7], 1500 nM.

Take `COc1c(C(C)(C)C)cc(C)c(Nc2ncc[nH]2)c1C`: the values for the 50% effective concentration (EC50) in test [8], in test [9] and in test [10] were more than 5000 nM, 1100 nM and more than 5000 nM, respectively. This compound came in with an IA in test [3] of 0.65. Moreover, in [4], the inhibition constant (Ki) was 4200 nM.

Take `Cc1c(Nc2ncc[nH]2)ccc2c1OCCO2`: the IA in test [1] came out at 0.89; in test [2] it was 0.5; in [3], 1. Moreover, the figures for the EC50 in [8], in [9] and in test [10] were 8.7 nM, 41 nM and 6.6 nM, respectively. For the same compound, in test [4], the inhibition constant (Ki) stood at 2100 nM.

For the compound `Cc1c(Nc2ncc[nH]2)ccc2nccnc12`, the Ki in [5] is 1200 nM; in [4], more than 28000 nM; in [7] it was 340 nM.

Consider `Clc1cccc(Cl)c1Nc1ncc[nH]1`, for which the inhibition constant (Ki) in test [4] is 6000 nM; in test [7], 1100 nM.

On to `Brc1c(Nc2ncc[nH]2)ccc2nccnc12`, for which the Ki in [5] is more than 10000 nM; in test [4], more than 100000 nM; in [7], more than 10000 nM.

In the case of `Cc1c(Nc2ncc[nH]2)ccc2c1NCCO2`, the IA in test [1] came to 0.49; in test [2], 0.64; in test [3], 0.88. Further, the figures for the concentration for a half-maximal effect (EC50) in test [8], in test [9] and in test [10] were 124 nM, 470 nM and 110 nM, respectively. Further, the Ki in [5] was determined as 421 nM; in test [4], 16000 nM; in test [6] it was 6 nM.

These data come from ChEMBL document CHEMBL1130342, “Synthesis and evaluation of 2-(arylamino)imidazoles as alpha 2-adrenergic agonists” (J Med Chem, 1997).
